# Assay results from ChEMBL document CHEMBL2034911, “Carbazole alkaloids from the stems of Clausena lansium” (J Nat Prod, 2012).
# Activity calls are given as the source filed them. The calls are words filed in the database; no cut-off is given here.
# Legend:
# Type in all cases: functional, cell-based
# PC-12 [1] = assay: Neuroprotective activity in rat PC12 cells assessed as inhibition of amyloid beta(25 to 35)-induced cell death at 10 uM incubated 48 hrs […] by MTT assay
# Summary of the method: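 PC12 cells were grown in DMEM with 5% FBS and 5% equine serum and seeded at 5000 cells/well for 24 h. Basic medium with 15 μM Aβ25−35 was applied for 48 h, with compound (DMSO stock, >1000-fold dilution) co-added, in triplicate. Viability was measured by MTT (4 h), formazan dissolved in DMSO, and absorbance read at 570 nm. ANOVA/Newman–Keuls.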
# PC-12 [2] = assay: Neuroprotective activity in rat PC12 cells assessed as inhibition of serum starvation-induced cell death after 24 hrs by MTT assay
# Summary of the method: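 Serum-withdrawal model: PC12 cells (5000/well) were pre-grown 24 h in DMEM with 5% FBS and 5% equine serum, then moved to plain DMEM. Compound (DMSO stock, >1000-fold dilution) was added at the same time, in triplicate, and cells were incubated 24 h at 37 °C, 5% CO2. MTT was added for 4 h, formazan dissolved in DMSO, and A570 read. ANOVA with Newman–Keuls test.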
# PC-12 [3] = assay: Neuroprotective activity in rat PC12 cells assessed as inhibition of SNP-induced cell death at 10 uM incubated 24 hrs post SNP-challenge for 24 hrs by MTT assay
# Summary of the method: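 PC12 cells were grown in DMEM with 5% FBS and 5% equine serum and seeded at 5000 cells/well for 24 h. Medium was switched to basic medium with 350 μM SNP for 24 h, with compound (DMSO stock, >1000-fold dilution) added at the same time, in triplicate. MTT was added for 4 h, formazan dissolved in DMSO, and A570 read. ANOVA with Newman–Keuls post hoc test.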
SMILES,Activity (PC-12 [1]),Activity (PC-12 [2]),Activity (PC-12 [3])
COc1c2c(cc3c1[nH]c1ccccc13)[C@H]1O[C@@H]([C@H]2O)C(C)(C)O1,inactive,inactive,inactive
CC(C)=CCc1c(C=O)cc(O)c2[nH]c3ccccc3c12,inactive,inactive,inactive
COc1ccc2[nH]c3ccc(C=O)cc3c2c1,inactive,inactive,inactive
COc1ccc2[nH]c3c4c(c(C=O)cc3c2c1)OC(C)(C)C=C4,inactive,inactive,Active
COc1c2c(cc3c1[nH]c1ccccc13)[C@H]1O[C@@H](C2)C(C)(C)O1,Active,inactive,Active
COc1c2c(cc3c1[nH]c1ccccc13)C(=O)C[C@@H]2O,inactive,inactive,inactive
COc1c2c(cc3c1[nH]c1ccccc13)C(=O)C(=C(C)C)C2,inactive,inactive,inactive
COc1cc2c(cc1O)[nH]c1cc(O)c(C=O)cc12,Active,inactive,Active
COc1c2c(cc3c1[nH]c1ccccc13)C(=O)O[C@@H]2[C@H](O)C(C)(C)O,inactive,inactive,inactive
COc1ccc2[nH]c3c(O)cc(C=O)cc3c2c1,inactive,inactive,Active
COc1cc(C=O)cc2c1[nH]c1ccccc12,Active,inactive,Active
COC(=O)c1ccc2[nH]c3ccc(OC)cc3c2c1,inactive,inactive,Active
O=Cc1ccc2[nH]c3ccccc3c2c1,inactive,inactive,inactive
COc1cc2c(cc1O)[nH]c1c(CC=C(C)C)c(O)c(C=O)cc12,Active,inactive,inactive
COc1ccc2[nH]c3cc(OC)c(C=O)cc3c2c1,inactive,inactive,inactive
COc1c2c(cc3c1[nH]c1ccccc13)C(=O)O[C@H](C(C)(C)O)[C@H]2O,inactive,inactive,inactive
CC(C)=CCc1c(C=O)cc2c([nH]c3ccccc32)c1O,Active,inactive,inactive
